Compounds with a hit are over-represented: about 1.4% of the library has one in this group of screens.
HIV Env fusion = HIV envelope-mediated fusion inhibition; HeLa-JRFL Env/CEM21 cell fusion, luciferase; inhibition, % at 12.3 µM; 360,000 compounds, 1.1% hits;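 active = mean replicate inhibition score of at least 50 and every replicate individually at or above 50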;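 also: 0% = plate neutral controls and 100% = maraviroc near 300 nM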
GSK3B inh = human GSK3beta kinase inhibition. activity score (negative = inhibition), % at 10 µM. AID 2097. 300,000 compounds, 0.038% hits. GST-GSK3beta kinase, ADP-Glo luminescence, 60 min; hits give low values. P49841;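 active = more than half of replicate wells score below -50%, meaning over 50% inhibition versus plate controls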;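 also: 0% = median DMSO wells and -100% = median GW8510 positive control wells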
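Test system: GST-fused GSK3beta enzyme, cell-free | Quantity: 1.6 ng GST-GSK3beta enzyme per well | Reagent: 25 µM ATP with peptide substrate | Schedule: 60 min enzyme reaction, room temperature | Signal: Luminescent ADP-Glo measurement of ADP formed | Read-out basis: Score relative to plate controls | Control set: DMSO and 20 µM GW8510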
GSIS activator = GLuc luminescence reporter in INS-1E cells, primary screen for activators of glucose-dependent secretion of insulin | INS-1E GLuc reporter insulin secretion, 2-3 h | 370,000 compounds, 0.61% hits | activation, % at 16.6 µM | AID 743287;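 active = lowest replicate activation of at least 40%, so every replicate reaches that level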;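 also: 0% = median of neutral control wells and 100% = median of IBMX positive control wells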
CDK5 inh = CDK5/p35 (human) kinase inhibition | Q00535+Q15078 | Recombinant CDK5/p35, ADP-Glo luminescence, 60 min | inhibition, % at 10 µM | 330,000 compounds, 0.01% hits | AID 488839;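 active = highest replicate inhibition of at least 50% and at least 75% of replicates reaching 50%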;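 also: plate controls were DMSO neutral control for no effect and GW8510 at 10 µM for full effect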
GSK3 alpha inh = inhibitors of human GSK-3 alpha kinase. P49840. ADP-Glo luminescence, 60 min. inhibition, % at 10 µM. 320,000 compounds, 0.1% hits. AID 2650;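 active = more than half of replicates show inhibition above 20%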;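 also: GST-tagged GSK-3 alpha with peptide substrate and 25 µM ATP; 0% = DMSO neutral wells and 100% = GW8510 positive control wells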
STK33 inh = inhibitors of human STK33 kinase | Q9BYT3 | purified STK33, MBP phosphorylation, ADP-Glo luminescence | inhibition, % at 10 µM | 320,000 compounds, 0.073% hits;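 active = inhibition at or above 25%, using the most active replicate where run in duplicate; inactive = inhibition below 25%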
Target sequence (Q9BYT3 whole entry, looked up): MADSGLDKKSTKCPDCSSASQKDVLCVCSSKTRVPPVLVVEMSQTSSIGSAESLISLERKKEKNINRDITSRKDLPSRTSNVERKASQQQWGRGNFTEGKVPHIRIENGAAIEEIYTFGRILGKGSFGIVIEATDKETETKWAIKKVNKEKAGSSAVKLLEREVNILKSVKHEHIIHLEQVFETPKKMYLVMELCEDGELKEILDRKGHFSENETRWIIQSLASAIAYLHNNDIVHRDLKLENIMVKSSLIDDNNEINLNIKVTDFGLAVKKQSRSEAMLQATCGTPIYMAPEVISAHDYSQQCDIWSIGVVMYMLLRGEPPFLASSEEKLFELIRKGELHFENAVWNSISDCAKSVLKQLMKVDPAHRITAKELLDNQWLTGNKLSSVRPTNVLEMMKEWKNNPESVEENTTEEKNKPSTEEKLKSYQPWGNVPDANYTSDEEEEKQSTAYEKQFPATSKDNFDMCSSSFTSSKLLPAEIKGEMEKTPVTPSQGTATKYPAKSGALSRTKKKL
Numbers without * were called inactive; · = not tested or not shown; [ ] = remark or other dose.

SMILES	HIV Env fusion	GSK3B inh	GSIS activator	CDK5 inh	GSK3 alpha inh	STK33 inh
CCSc1ccc([C@@H]2[C@H]3C(=O)N(CC)C(=O)[C@H]3[C@]3(C(=O)OC)CCCCN23)cc1	-14.7	2.4	-25.0	-0.9	-0.7	-0.7
COc1ccc(NC(=O)CSc2ccc3ccccc3c2)cc1S(=O)(=O)N1CCCCC1	55.8*	1.5	-4.8	-1.2	-1.3	-0.4
COc1ccc(-c2cn(-c3ccccc3)c(=S)[nH]2)cc1OC	62.2*	-1.2	-3.5	0.9	-2.7	-0.2
CCCNC(=O)N1CC2(CN(S(=O)(=O)CC)C2)c2c([nH]c3cc(OC)ccc23)[C@H]1CO	·	·	-1.8	·	·	·
COc1ccccc1C(OC(=O)c1cccs1)C(=O)NCC1CCCO1 (configuration not stated)	-35.2	-0.5	56.9*	-6.9	5.9	-0.2
CO[C@H]1CN(C)C(=O)c2cc(NC(=O)c3cccc(F)c3)ccc2OC[C@@H](C)NC[C@@H]1C	·	·	12.4	·	·	·
O=C(c1ccccc1)N1CC2(C1)[C@H](c1ccccc1)[C@@H](CO)N2C(=O)CC1CC1	·	·	11.2	·	·	·
C[C@H](CO)N1C[C@H](C)[C@H](CN(C)Cc2ccc(Cl)c(Cl)c2)Oc2ccc(NC(=O)CCCCCC(=O)Nc3ccccc3N)cc2CC1=O	23.7[16.7 µM]	·	-1.3	·	·	·
COC(=O)c1cc2ccccc2c(-c2c(OC)c(C(=O)OC)cc3ccccc23)c1OC	27.0	3.0	·	-2.0	-1.3	0.7
Cc1noc(C)c1S(=O)(=O)N(C)C[C@@H]1Oc2ccc(NC(=O)Nc3ccccc3)cc2CC(=O)N([C@@H](C)CO)C[C@H]1C	-8.3[16.7 µM]	·	-13.7	·	·	·
CCCN(C)C[C@H]1Oc2cc(-c3cccc(OC)c3)ccc2S(=O)(=O)N([C@@H](C)CO)C[C@H]1C	-10.4[16.7 µM]	·	6.5	·	·	·
CCCC(=O)OCCNc1cc(Sc2nc3ccccc3[nH]2)c2nonc2c1[N+](=O)[O-]	-31.5	1.7	75.6*	2.9	-0.6	1.4
CCCC(=O)Nc1ccc2c(c1)OC[C@H](C)N(C(=O)c1ccccc1F)C[C@@H](C)[C@H](OC)CN(C)C2=O	·	·	3.0	·	·	·
CCOC(=O)N(C)c1c(CC)nc2c(OCc3cc(Cl)cc(Cl)c3)cccn12	56.0*	·	·	·	·	·
C[C@H]1CN([C@@H](C)CO)C(=O)Cc2cc(NS(=O)(=O)c3ccccc3)ccc2O[C@@H]1CN(C)Cc1ccc(Cl)c(Cl)c1	57.6*[16.7 µM]	·	2.5	·	·	·
CN(C)CCCN(C(=O)CCc1ccccc1)c1nc2c(F)cccc2s1	·	-3.6	-15.9	1.4	1.9	-1.9
CCCCNC(=O)C[C@H]1C[C@@]2(C(=O)OC)C(=C[C@H](C(C)(C)C)O[C@@H]2C)N(CCC2=CCCCC2)C1=O	72.4*	·	·	·	·	·
CCC(=O)Nc1cc(C(C)(C)C)ccc1C(C)=O	-0.5	-0.4	66.6*	-0.6	-1.7	-0.9
N/C(=N\OC(=O)c1ccc2ccccc2c1)c1ccccn1	8.1	3.4	6.3	0.2	-0.4	1.2
COc1ccc(CCNC(=O)CSc2n[nH]c(N)n2)cc1OC	1.9	-6.4	86.4*	-3.2	-1.7	0.3
O=C(NCC(=O)N1CCN(c2ncccn2)CC1)c1ccccc1OC(F)F	85.5*	·	-1.6	4.9	-2.6	-1.6
CCc1cc2c(=O)c(-c3nc4ccccc4n3C)c(C(C)C)oc2c(CN2CCN(C)CC2)c1O	56.6*	-0.3	·	-0.6	-2.7	-1.2
C[C@H]1CCCCO[C@H](CN(C)Cc2ccc(C(F)(F)F)cc2)[C@@H](C)CN([C@@H](C)CO)C(=O)c2cc(NC(=O)Nc3ccccc3)ccc2O1	37.5[16.7 µM]	·	-29.2	·	·	·
CCOc1ccc(-c2cc(N)n(S(=O)(=O)c3cccc4nsnc34)n2)cc1	63.8*	1.1	3.7	0.4	-2.1	-1.1

High-throughput results: PubChem, Broad Institute
